SMILES strings stand for the structures. Positions of bridges follow the written chain, without caps; N, C: chain ends. Non-standard residues stand in square brackets, D forms with d. Residues, ends and D or L forms follow the SMILES beside them. Nle = CCCC[C@H](N)C(=O)O; Aib = CC(C)(N)C(=O)O

Data set [1] can be described thus: Stability in porcine vitreous assessed as increase in life time measured at 10 uM after 10 days by UPLC-MS/MS analysis. Conditions: pig, 240 h, time 10 day. It is filed as ADME, tissue-based, Sus scrofa, Vitreous humor. The essentials:
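Peptide at 10 µM incubated at 37°C in porcine vitreous containing 1% penicillin/streptomycin, one separate tube per time point. Remaining parent peptide quantified by UPLC-MS/MS at each time point.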

Data set [2] in a line: Binding affinity to VEGF (unknown origin) by microscale thermophoresis assay. Set-up: species or system Homo sapiens. In a few lines:
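Microscale thermophoresis with fluorescently labeled VEGF-RED (initial concentration 12 nM), read on a Monolith NT.115 Pico. Peptide and VEGF were measured immediately after mixing, with no incubation. KD derived from the thermophoresis signal.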
(Microscale thermophoresis detects binding through changes in fluorescence in a small temperature gradient.)

Data set [3] is described as follows: Inhibition of VEGF-mediated in human HUVEC cell proliferation incubated for 48 hrs by MTT assay. In a few lines:
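HUVECs seeded at 25,000/well in medium with 0.5 ng/mL VEGF165 for 48 h, then starved 24 h without VEGF or FBS. Peptide (4, 20, 100, 500 µM) premixed with 50 ng/mL VEGF165 for 2 h at 37°C, then added to cells for 48 h. MTT read-out as percent of no-peptide control OD, fitted to IC50; mean ± SD, n = 3.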
For orientation: Tetrazolium assays rely on reduction of a dye to a coloured formazan, in cell work by metabolically active cells.

A short description of data set [4]: Binding affinity to VEGF (unknown origin) incubated for 30 mins by microscale thermophoresis assay. Also noted: species or system Homo sapiens. The essentials: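 Fluorescently labeled VEGF-RED (initial concentration 12 nM) mixed with peptide and incubated 30 min to reach complex equilibrium before microscale thermophoresis on a Monolith NT.115 Pico. KD obtained from the thermophoresis signal.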

A further data set concerns ARPE-19. The experiment in a line: Cytotoxicity against human ARPE-19 cells assessed as cell viability up to 20 uM measured after 5 hrs by MTT assay. Type of data set: cell-based. Conditions: arpe-19, 5 h. The essentials:
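ARPE-19 cells seeded at 20,000/well and grown overnight, then washed. Exposed 5 h at 37°C, 7% CO2 to peptide at 0.01–100 µM in complete medium. Medium replaced, cells grown a further 24 h. MTT 4 h at 37°C, formazan dissolved in 10% SDS/0.01 M HCl overnight, A570 read. Viability relative to untreated cells; poly-L-lysine-treated cells as control.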

The Kd is the equilibrium constant for the complex coming apart. A higher Kd goes with weaker binding. Broadly, the IC50 is the concentration at which inhibition is half-maximal. A higher IC50 goes with lower potency. Consider `CCCC[C@@H]1NC(=O)[C@H](C(C)C)NC(=O)C(C)(C)NC(=O)[C@H]([C@@H](C)CC)NC(=O)[C@H](CC(=O)O)NC(=O)[C@@H](NC(=O)[C@H](CC(N)=O)NC(=O)[C@@H]2CCCN2C(=O)[C@H](CCC(=O)O)NC(=O)[C@@H](N)C(C)C)CSSC[C@@H](C(=O)N[C@@H](Cc2ccccc2)C(=O)N[C@@H](CCC(=O)O)C(=O)N[C@@H](CCCNC(=N)N)C(=O)N[C@@H](CC(C)C)C(=O)O)NC(=O)[C@H](CCC(=O)O)NC(=O)[C@H](Cc2c[nH]c3ccccc23)NC(=O)[C@H](CCC(=O)O)NC(=O)[C@H](Cc2c[nH]c3ccccc23)NC1=O`, for which the Stability result in data set [1] was “Stable”. Besides, in data set [2], the Kd came to 11.8 µM. In data set [3], this compound yielded an IC50 of 50 µM.

Consider `CCCC[C@@H]1NC(=O)[C@H](C(C)C)NC(=O)[C@H](Cc2c[nH]cn2)NC(=O)[C@H]([C@@H](C)CC)NC(=O)[C@H](CC(=O)O)NC(=O)[C@@H](NC(=O)[C@H](CC(N)=O)NC(=O)[C@@H]2CCCN2C(=O)[C@H](CCC(=O)O)NC(=O)[C@@H](N)C(C)C)CSSC[C@@H](C(=O)N[C@@H](Cc2ccccc2)C(=O)N[C@@H](CCC(=O)O)C(=O)N[C@@H](CCCNC(=N)N)C(=O)N[C@@H](CC(C)C)C(=O)O)NC(=O)[C@H](CCC(=O)O)NC(=O)[C@H](Cc2c[nH]c3ccccc23)NC(=O)[C@H](CCC(=O)O)NC(=O)[C@H](Cc2c[nH]c3ccccc23)NC1=O`, for which the results for the Kd in data set [2] and in data set [4] were 3.87 µM and 0.3 µM, respectively. This compound also returned an IC50 in data set [3] of 20 µM. For the same compound, the Activity result in the data set with ARPE-19 is reported as “Non-Toxic”.

With `CCCC[C@@H]1NC(=O)[C@H](C(C)C)NC(=O)[C@H](Cc2c[nH]cn2)NC(=O)[C@H]([C@@H](C)CC)NC(=O)[C@H](CC(=O)O)NC(=O)[C@@H](NC(=O)[C@H](CCCCN)NC(=O)[C@H](CCCCN)NC(=O)C(C)(C)NC(=O)[C@@H](N)CCCCN)CSSC[C@@H](C(=O)N[C@@H](Cc2ccccc2)C(=O)N[C@@H](CCC(=O)O)C(=O)N[C@@H](CCCNC(=N)N)C(=O)N[C@@H](CC(C)C)C(=O)O)NC(=O)[C@H](CCC(=O)O)NC(=O)[C@H](Cc2c[nH]c3ccccc23)NC(=O)[C@H](CCC(=O)O)NC(=O)[C@H](Cc2c[nH]c3ccccc23)NC1=O`, the Stability result in data set [1] is given as “Stable”. Moreover, the values for the Kd in data set [2] and in data set [4] were 0.54 µM and 3 µM, respectively. In data set [3], this compound returned an IC50 of 6 µM.

For `CCCC[C@@H]1NC(=O)[C@H](C(C)C)NC(=O)[C@H](Cc2c[nH]cn2)NC(=O)[C@H]([C@@H](C)CC)NC(=O)[C@H](CC(=O)O)NC(=O)[C@@H](N)CSSC[C@@H](C(=O)N[C@@H](Cc2ccccc2)C(=O)N[C@@H](CCC(=O)O)C(=O)N[C@@H](CCCNC(=N)N)C(=O)N[C@@H](CC(C)C)C(=O)O)NC(=O)[C@H](CCC(=O)O)NC(=O)[C@H](Cc2c[nH]c3ccccc23)NC(=O)[C@H](CCC(=O)O)NC(=O)[C@H](Cc2c[nH]c3ccccc23)NC1=O`, the Kd in data set [2] is 9.97 µM. For the same compound, in data set [3], the IC50 came out at 12 µM.

With `CCCC[C@@H]1NC(=O)[C@H](C(C)C)NC(=O)[C@H](Cc2c[nH]cn2)NC(=O)[C@H]([C@@H](C)CC)NC(=O)[C@H](CC(=O)O)NC(=O)[C@@H](NC(=O)[C@H](CC(N)=O)NC(=O)[C@@H]2CCCN2C(=O)C(C)(C)NC(=O)[C@@H](N)C(C)C)CSSC[C@@H](C(=O)N[C@@H](Cc2ccccc2)C(=O)N[C@@H](CCC(=O)O)C(=O)N[C@@H](CCCNC(=N)N)C(=O)N[C@@H](CC(C)C)C(=O)O)NC(=O)[C@H](CCC(=O)O)NC(=O)[C@H](Cc2c[nH]c3ccccc23)NC(=O)[C@H](CCC(=O)O)NC(=O)[C@H](Cc2c[nH]c3ccccc23)NC1=O`, in data set [1], the Stability result is “Stable”. The Kd was found to be 2.97 µM in data set [2] and 0.004 µM in data set [4]. The compound also yielded an IC50 in data set [3] of 10 µM.

With `CCCC[C@@H]1NC(=O)[C@H](C(C)C)NC(=O)[C@H](Cc2c[nH]cn2)NC(=O)[C@H]([C@@H](C)CC)NC(=O)[C@H](CC(=O)O)NC(=O)[C@@H](NC(=O)[C@H](CC(N)=O)NC(=O)[C@@H]2CCCN2C(=O)[C@H](CCC(=O)O)NC(=O)[C@@H](N)C(C)C)CSSC[C@@H](C(=O)N[C@@H](Cc2ccccc2)C(=O)N[C@@H](CCC(=O)O)C(=O)N[C@@H](CCCNC(=N)N)C(=O)N[C@@H](CC(C)C)C(=O)O)NC(=O)[C@H](CCC(=O)O)NC(=O)[C@H](Cc2c[nH]c3ccccc23)NC(=O)C(C)(C)NC(=O)[C@H](Cc2c[nH]c3ccccc23)NC1=O` (H-VEPNCDIHV[Nle]W[Aib]WECFERL-OH; disulfide 5-15), the Stability result in data set [1] is listed as “Unstable”. The Kd in data set [2] was determined as 0.94 µM; in data set [4], 0.15 µM. This compound also displayed an IC50 in data set [3] of 3.5 µM.

As to `CCCC[C@@H]1NC(=O)[C@H](C(C)C)NC(=O)[C@H](Cc2c[nH]cn2)NC(=O)[C@H]([C@@H](C)CC)NC(=O)[C@H](CC(=O)O)NC(=O)[C@@H](NC(=O)[C@H](CC(N)=O)NC(=O)[C@@H](N)C(C)C)CSSC[C@@H](C(=O)N[C@@H](Cc2ccccc2)C(=O)N[C@@H](CCC(=O)O)C(=O)N[C@@H](CCCNC(=N)N)C(=O)N[C@@H](CC(C)C)C(=O)O)NC(=O)[C@H](CCC(=O)O)NC(=O)[C@H](Cc2c[nH]c3ccccc23)NC(=O)[C@H](CCC(=O)O)NC(=O)[C@H](Cc2c[nH]c3ccccc23)NC1=O`, binding in data set [2] was put at a Kd of 1.94 µM. Besides, half-maximal inhibition in data set [3] (IC50) was put at 4 µM.

These data come from ChEMBL document CHEMBL5029151, “Conformationally Constrained Peptides with High Affinity to the Vascular Endothelial Growth Factor” (J Med Chem, 2021).
